In the library only some 3.5% were active in any assay of this set; here they are far more common.
Pf gametocyte: late stage P. falciparum gametocyte viability inhibitors, primary screen, ATP luminescence, HTS; P. falciparum stage V gametocytes, 24 h; actives 0.065% (n = 150,000); inhibition, % at 10.9 µM;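 active means inhibition above the mean plus 3 SD of compounds within the control limits, set per campaign, cut at about 38% in these data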
FLuc act counter: FLuc activators, initial screening, artefact control for FLuc-dependent activation tests, biochemical, ATPlite luminescence; activation factor at 10 µM; 200,000 tested, under 10 active; ATPlite luciferase biochemical, 10 min; 0 = ATP-free wells, 1 = DMSO control; Luciferin 4-monooxygenase (Photinus pyralis), P08659; AID 1027, 2008;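 active means luciferase activation factor, scaled between plate controls, of at least 2 with compound at 10 µM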
Target sequence (P08659 whole entry, looked up): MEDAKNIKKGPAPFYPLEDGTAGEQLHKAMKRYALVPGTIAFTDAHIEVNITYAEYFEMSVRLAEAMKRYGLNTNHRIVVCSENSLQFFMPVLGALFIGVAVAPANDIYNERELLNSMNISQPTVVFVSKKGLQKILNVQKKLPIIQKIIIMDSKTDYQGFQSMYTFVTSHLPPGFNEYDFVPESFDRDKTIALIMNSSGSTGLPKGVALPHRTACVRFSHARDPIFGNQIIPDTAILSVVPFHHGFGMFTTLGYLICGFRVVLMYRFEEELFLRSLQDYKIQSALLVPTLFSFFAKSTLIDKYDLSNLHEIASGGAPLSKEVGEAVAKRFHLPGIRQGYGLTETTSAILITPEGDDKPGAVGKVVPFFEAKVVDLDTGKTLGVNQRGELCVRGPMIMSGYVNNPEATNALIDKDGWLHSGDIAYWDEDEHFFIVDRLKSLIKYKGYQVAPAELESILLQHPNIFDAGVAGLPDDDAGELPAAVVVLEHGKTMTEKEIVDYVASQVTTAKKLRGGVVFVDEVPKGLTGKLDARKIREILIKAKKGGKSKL
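Assay system: Luciferase/luciferin reagent mix; Medium: PBS as buffer for the ATP substrate; Dosing: test compounds dosed from 2 mM stocks in 100% DMSO; Times: 10 min, room temperature; Signal: luminescence from luciferase reaction; Read-out: luciferase activation; Controls: No-ATP low control, compound-free enzyme-plus-ATP high control.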
APP 5'UTR act: activators of APP 5'UTR luciferase reporter, primary screen, SH-SY5Y cells; actives 1% (n = 190,000); SH-SY5Y APP 5'UTR luciferase reporter, luminescence; zero percent = DMSO vehicle wells; activation, % at 2 µM;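 active means activation above a set limit, based on mean plus 3 SD of controls, cut at about 140% in these data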
STAT1 activator: STAT1 signaling activators, primary screen, cell-based, HTS, luciferase reporter; NIH 3T3 STAT1-luciferase reporter, IFN-gamma, luminescence; 100% = IFN-gamma alone, no compound; activation (% of control), % at 5.5 µM; actives 2.6% (n = 200,000); AID 932, 2007;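 active means activation above the screen-wide mean activation plus 3 SD, cut at about 130% in these data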
FLuc inhib CS: firefly luciferase enzyme inhibitors, primary screen, artefact control for luciferase-based inhibitor screens, biochemical, luminescence, ATPLite; Luciferin 4-monooxygenase (Photinus pyralis), P08659; 10 min; inhibition, % at 10 µM; actives 1.5% (n = 200,000);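 active means inhibition above about 50% when tested at 10 µM, limit read from the data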
NF-kB neuron act: activators of NF-kB expression in neurons, primary screen, cell-based, HTS; human neuronal cells, NF-kB reporter expression; active compounds read high; fold change at 12.5 µM; actives 1.6% (n = 190,000); in the data active means fold change above about 3.3
Hits are given with their value; n = inactive; x = no result shown.

SMILES	Pf gametocyte	FLuc act counter	APP 5'UTR act	STAT1 activator	FLuc inhib CS	NF-kB neuron act
COC(=O)c1ccc2nc(-c3cccc(N)c3)cn2c1	n	n	n	n	90	n
O=C(Nc1nc2ccccc2[nH]1)c1ccccc1	x	n	214	n	88	n
CC(=O)CCc1c(C)c2cc(C)ccc2[nH]c1=O	n	n	n	n	n	n
O=C1OC(Cc2ccccn2)C(O)=C1C1=NCCCN1 (stereo unspecified)	n	n	n	n	n	n
COc1ccc(CNc2nc3ccccc3n2C)c(OC)c1	n	n	n	n	n	3.4
O=C(c1cc(COc2c(F)cccc2F)on1)N1CCC(c2ccccc2Cl)C1 (stereo unspecified)	n	n	n	n	n	n
O=C1CCC(C(=O)Nc2ccccc2N2CCOCC2)=NN1	n	x	x	x	x	x
S=c1[nH]nc(-c2ccc3ccccc3n2)n1-c1cc(Cl)cc(Cl)c1	n	n	n	n	70	n
CCc1ccc(CNc2ccc3c(c2)ncn3C)cc1	x	n	n	148	n	n
CCOC(=O)C1=C(CSc2nc(-c3ccccc3)ccc2C#N)OC(N)=C(C#N)C1c1ccc(OC)cc1 (stereo unspecified)	n	n	n	147	n	n
CC1CCN(c2ccc(C(=O)NCCc3ccccc3)cn2)CC1	x	n	n	132	n	n
CCCCn1nc2cc(C(=O)NC3CCCc4ccccc43)ccc2c1OCC (stereo unspecified)	n	n	n	n	n	n
COC(=O)c1ccc(-c2cc3onc(-c4ccccc4)c3c(=O)n2C)cc1	n	x	x	x	x	x
Cc1ccc(NC(=O)Nc2ccc3c(c2)OCO3)nc1	n	n	n	149	n	4
Oc1c(-c2cc(-c3ccco3)[nH]n2)ccc2ccccc12	n	n	n	n	n	8.7
Cc1ccc2oc(-c3ccccc3)c(C(=O)O)c(=O)c2c1	x	n	166.1	n	n	4.03
Cc1ccc(-c2cc(-c3cccs3)[nH]n2)c(O)c1	n	n	n	n	n	8.1
COC(=O)/C=C/CSC1=N/C(=C/c2ccc(-n3cncn3)cc2)C(=O)N1	n	n	n	n	n	n
Cc1ccc(SCC(=O)c2c(C)nc3cc(C)ccn23)cc1	n	n	n	n	n	3.5
C=CCN=C1S/C(=C\c2ccc(N(C)C)cc2)C(=O)N1CC=C	n	x	x	x	x	x
Cc1ccc(C(=O)Nc2ccc(N3CCCC3)cc2)c(C)c1	n	n	n	n	n	n
O=C(Cn1c(C(F)(F)F)nc2ccccc21)N/N=C/c1ccco1	n	n	n	n	n	n
CCOC(=O)c1ccc(N/C=C/C(=O)c2ccccc2)cc1	n	n	164	n	n	4.8
O=C(Nc1cccc(C(F)(F)F)c1)c1ccco1	x	n	n	n	n	n
COc1ccccc1C(=O)NNC(=O)c1ccccc1F	x	n	n	138	n	n
SMILES	Pf gametocyte	FLuc act counter	APP 5'UTR act	STAT1 activator	FLuc inhib CS	NF-kB neuron act
O=c1[nH]c(-c2ccccn2)nc2ccccc12	x	n	n	134.6	n	n
Cc1occc1C(=O)N/N=C/c1ccc(Br)s1	n	n	n	139	n	n
O=C(O)c1ccc(NC2=Nc3cccc4cccc2c34)cc1	n	x	x	x	x	x
COc1ccc(-c2csc(NC(=O)COC(=O)C3=COCCO3)n2)cc1	n	n	n	130	n	n
CN(C)[C@@H](CO)c1nnc([C@H](Cc2ccc(O)cc2)NC(=O)C2CCNCC2)o1	x	n	n	n	n	n
Cc1ccc(/C=C/C(=O)NCCc2cccc(Cl)c2)o1	n	x	x	x	x	x
CC(=O)c1ccc(NC(=S)NC(C)CCc2ccccc2)cc1 (stereo unspecified)	n	n	n	n	n	n
CC(/C=N/N1CCN(c2ccccn2)CC1)=C\c1ccccc1	n	n	n	n	n	n
CCOC(=O)c1nn(-c2ccc(F)cc2)cc1O	n	n	n	n	n	n
O=C(NC1CCCCC1)c1noc2c1CCCCC2	x	n	n	149.1	n	n
Cc1nc2cc(NC(=O)Nc3nccs3)ccc2n1C	x	n	n	n	81	n
